The target in assay [1] is T1, Lysine-specific demethylase 7A (Homo sapiens) (UniProt Q6ZMT4).
T1 sequence (whole entry): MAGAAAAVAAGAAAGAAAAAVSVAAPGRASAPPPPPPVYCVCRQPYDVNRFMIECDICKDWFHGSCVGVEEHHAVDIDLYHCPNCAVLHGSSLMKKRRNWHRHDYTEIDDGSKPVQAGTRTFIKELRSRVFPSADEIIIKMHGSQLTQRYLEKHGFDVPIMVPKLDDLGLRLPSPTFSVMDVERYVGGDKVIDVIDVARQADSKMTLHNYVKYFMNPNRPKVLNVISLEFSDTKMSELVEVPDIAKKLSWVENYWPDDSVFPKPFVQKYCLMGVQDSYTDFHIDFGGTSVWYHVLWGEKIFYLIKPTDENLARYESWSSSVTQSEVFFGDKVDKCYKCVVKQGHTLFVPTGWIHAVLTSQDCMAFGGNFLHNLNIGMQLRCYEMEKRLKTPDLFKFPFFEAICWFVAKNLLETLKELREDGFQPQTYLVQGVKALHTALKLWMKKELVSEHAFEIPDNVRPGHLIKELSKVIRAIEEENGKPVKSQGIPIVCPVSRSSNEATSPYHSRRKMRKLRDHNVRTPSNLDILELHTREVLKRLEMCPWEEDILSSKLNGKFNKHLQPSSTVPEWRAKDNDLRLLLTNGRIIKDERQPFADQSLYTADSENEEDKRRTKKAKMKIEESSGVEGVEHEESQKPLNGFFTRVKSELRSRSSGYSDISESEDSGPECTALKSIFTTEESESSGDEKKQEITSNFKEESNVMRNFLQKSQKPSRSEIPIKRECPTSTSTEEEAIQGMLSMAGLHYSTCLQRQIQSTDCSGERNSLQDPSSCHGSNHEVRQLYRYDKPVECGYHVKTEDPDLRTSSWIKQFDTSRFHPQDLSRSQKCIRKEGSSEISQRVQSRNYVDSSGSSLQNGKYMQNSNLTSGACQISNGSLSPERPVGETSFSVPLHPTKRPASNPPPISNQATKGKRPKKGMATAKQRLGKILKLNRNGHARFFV
Nature of the assay: Inhibition of KDM7A (PHD-JmjC) (unknown origin) demethylation activity at 100 uM preincubated for 10 mins followed by H3(1-15)K9me2 peptide substrate addition by MALDI-TOF-MS analysis.

Assay [2] concerns the target Histone lysine demethylase PHF8 (Homo sapiens) (UniProt Q9UPP1). Nature of the assay: Displacement of C-terminally biotinylated-H3K4me3 (1 to 21 residues) peptide from KDM7B (PHD-JmjC) (unknown origin) at 100 uM preincubated for 15 mins followed by peptide addition measured after 1 hr by luminescence-based AlphaScreen assay. A general note: Bead proximity is the source of the signal in Alpha formats.

Assay [3] addresses T1, Lysine-specific demethylase 7A (Homo sapiens). Nature of the assay: Displacement of C-terminally biotinylated-H3K4me3 (1 to 21 residues) peptide from KDM7A (PHD-JmjC) (unknown origin) at 100 uM preincubated for 15 mins followed by peptide addition measured after 1 hr by luminescence-based AlphaScreen assay.
In assay [4] the target is Lysine-specific demethylase 5A (Homo sapiens) (UniProt P29375). The experiment in a line: Mixed type inhibition of KDM5A (L88 to G353 residues) ARID/PHD1/2/3 deletion mutant (unknown origin) demethylation activity using H3(1-21)K4me3 peptide as substrate measured every 30 seconds over 25 mins by formaldehyde dehydrogenase coupled activity assay based Lineweaver-Burk plot analysis. In a few lines:
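FDH enzyme-coupled fluorescence assay of KDM5A_c2 demethylation, with formaldehyde production as the read-out. Kinetic analysis is made against the H3K4me3 substrate, and α and Ki are derived to assign the inhibition mode.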

For assay [5] the target is unchanged. The experiment in a line: Substrate activity at KDM5A (L88 to G353 residues) ARID/PHD1/2/3 deletion mutant (unknown origin) demethylation activity assessed as formaldehyde production measured every 30 seconds over 25 mins in absence of H3K4me3.

The source made the active and inactive calls. The calls are words filed in the database; no cut-off is given here.

Sequence of Histone lysine demethylase PHF8 (Homo sapiens) (Q9UPP1 whole entry, the tested form may be a part): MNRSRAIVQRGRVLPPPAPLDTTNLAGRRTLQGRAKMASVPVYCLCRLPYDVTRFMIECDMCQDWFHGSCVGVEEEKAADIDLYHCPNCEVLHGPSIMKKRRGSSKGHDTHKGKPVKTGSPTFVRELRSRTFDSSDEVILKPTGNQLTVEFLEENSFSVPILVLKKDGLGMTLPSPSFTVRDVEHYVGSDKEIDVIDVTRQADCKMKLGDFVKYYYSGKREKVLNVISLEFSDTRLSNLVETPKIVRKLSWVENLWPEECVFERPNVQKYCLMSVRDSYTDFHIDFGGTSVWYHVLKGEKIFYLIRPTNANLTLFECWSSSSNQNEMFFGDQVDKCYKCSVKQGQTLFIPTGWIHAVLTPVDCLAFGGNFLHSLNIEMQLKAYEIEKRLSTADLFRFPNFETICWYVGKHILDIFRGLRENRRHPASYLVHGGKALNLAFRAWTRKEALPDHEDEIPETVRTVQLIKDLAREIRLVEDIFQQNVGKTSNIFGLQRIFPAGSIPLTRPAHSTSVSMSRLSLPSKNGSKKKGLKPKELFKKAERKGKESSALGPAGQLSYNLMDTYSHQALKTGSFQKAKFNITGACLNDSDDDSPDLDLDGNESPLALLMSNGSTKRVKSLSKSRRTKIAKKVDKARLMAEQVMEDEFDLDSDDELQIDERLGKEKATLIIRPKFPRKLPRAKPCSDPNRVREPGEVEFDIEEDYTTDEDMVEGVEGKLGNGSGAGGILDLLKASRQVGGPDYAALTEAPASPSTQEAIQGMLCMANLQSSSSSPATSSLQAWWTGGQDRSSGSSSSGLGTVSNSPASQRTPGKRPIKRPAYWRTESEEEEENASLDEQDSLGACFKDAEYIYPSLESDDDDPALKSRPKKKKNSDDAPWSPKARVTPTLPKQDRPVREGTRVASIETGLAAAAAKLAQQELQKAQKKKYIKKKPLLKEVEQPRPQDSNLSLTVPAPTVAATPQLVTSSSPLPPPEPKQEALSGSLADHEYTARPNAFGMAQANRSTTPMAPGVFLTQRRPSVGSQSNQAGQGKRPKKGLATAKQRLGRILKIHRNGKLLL
Sequence of Lysine-specific demethylase 5A (Homo sapiens) (P29375 whole entry, the tested form may be a part): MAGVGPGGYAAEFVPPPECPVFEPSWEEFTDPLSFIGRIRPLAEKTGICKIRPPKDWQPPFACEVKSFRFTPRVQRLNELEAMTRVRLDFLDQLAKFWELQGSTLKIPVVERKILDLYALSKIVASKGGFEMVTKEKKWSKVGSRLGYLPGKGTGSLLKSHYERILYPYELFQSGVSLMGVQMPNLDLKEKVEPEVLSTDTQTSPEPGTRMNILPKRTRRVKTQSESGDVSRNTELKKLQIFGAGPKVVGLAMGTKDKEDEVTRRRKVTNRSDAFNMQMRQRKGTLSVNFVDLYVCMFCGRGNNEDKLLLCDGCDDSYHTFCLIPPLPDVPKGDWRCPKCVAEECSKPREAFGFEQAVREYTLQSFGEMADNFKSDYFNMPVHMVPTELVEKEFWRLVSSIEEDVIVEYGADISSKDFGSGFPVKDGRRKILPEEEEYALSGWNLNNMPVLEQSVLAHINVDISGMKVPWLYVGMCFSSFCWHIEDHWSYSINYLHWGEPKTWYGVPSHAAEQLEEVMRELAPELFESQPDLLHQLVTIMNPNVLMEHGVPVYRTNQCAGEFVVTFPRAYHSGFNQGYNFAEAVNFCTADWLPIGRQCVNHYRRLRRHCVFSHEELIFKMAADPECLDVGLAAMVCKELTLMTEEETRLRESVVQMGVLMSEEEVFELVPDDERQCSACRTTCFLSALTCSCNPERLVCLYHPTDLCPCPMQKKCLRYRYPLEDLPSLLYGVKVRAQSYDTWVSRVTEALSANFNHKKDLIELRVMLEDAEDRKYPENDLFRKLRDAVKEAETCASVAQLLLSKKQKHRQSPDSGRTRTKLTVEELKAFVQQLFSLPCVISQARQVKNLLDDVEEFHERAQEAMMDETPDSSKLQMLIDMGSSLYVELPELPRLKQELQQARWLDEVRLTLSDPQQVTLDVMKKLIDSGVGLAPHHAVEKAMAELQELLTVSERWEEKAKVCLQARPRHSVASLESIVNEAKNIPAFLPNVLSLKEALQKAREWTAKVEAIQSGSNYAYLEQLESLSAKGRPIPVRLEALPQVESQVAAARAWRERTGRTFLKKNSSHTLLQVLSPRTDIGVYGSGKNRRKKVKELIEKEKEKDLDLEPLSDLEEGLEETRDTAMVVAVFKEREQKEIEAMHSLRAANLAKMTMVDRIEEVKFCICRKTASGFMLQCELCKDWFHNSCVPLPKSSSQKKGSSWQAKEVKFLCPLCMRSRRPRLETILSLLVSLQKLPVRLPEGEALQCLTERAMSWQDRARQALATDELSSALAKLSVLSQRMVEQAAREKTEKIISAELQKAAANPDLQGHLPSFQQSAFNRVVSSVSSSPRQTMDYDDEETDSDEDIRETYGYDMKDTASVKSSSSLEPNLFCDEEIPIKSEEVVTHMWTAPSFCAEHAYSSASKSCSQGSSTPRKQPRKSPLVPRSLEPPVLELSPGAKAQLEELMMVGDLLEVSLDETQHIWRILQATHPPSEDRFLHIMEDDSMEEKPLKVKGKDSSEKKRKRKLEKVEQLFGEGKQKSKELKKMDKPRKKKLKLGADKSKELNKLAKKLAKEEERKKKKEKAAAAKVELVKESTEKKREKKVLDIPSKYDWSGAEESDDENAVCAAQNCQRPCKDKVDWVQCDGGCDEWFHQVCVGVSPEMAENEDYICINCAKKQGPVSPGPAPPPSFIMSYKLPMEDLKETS

As for `CCCCc1oc2ccccc2c1C(=O)c1ccc(OCCCN(C)C)cc1`, the inhibition (as a rule, the change of the read-out against control, counted positive when it falls) in assay [1] was determined as 100%. Besides, the inhibition result in assay [2] was “inactive”.

Take `CCCCc1oc2ccccc2c1C(=O)c1cc(I)c(OCC[N+](C)(C)C)c(I)c1`: the inhibition entry in assay [3] and in assay [2] was “inactive” each time. This compound also had an inhibition in assay [1] of 17%.

In assay [1], `CCCCc1oc2ccccc2c1C(=O)c1ccc(OCCC[N+](C)(C)C)cc1` showed an inhibition of 100%. In assay [4], the inhibition result is “Active”. Moreover, the outcome in assay [5] was inactive.

As for `Cc1oc2ccccc2c1C(=O)c1ccc(OCCC[N+](C)(C)C)cc1`, the inhibition in assay [1] was found to be 100%.

`CCCCc1oc2ccccc2c1C(=O)c1cc(I)c(OCCC[N+](C)(C)C)c(I)c1` registered an inhibition in assay [1] of 100%. Besides, the inhibition entry in assay [2] is “inactive”.

For the origin of these results see ChEMBL document CHEMBL4118181, “Investigations on small molecule inhibitors targeting the histone H3K4 tri-methyllysine binding PHD-finger of JmjC histone demethylases” (Bioorg Med Chem, 2018).
